Reference: ChEMBL document CHEMBL4368920, “Discovery of 2,4-diamino-5-cyanopyrimidine derivatives as protein kinase C theta inhibitors with mitigated time-dependent drug-drug interactions” (Bioorg Med Chem, 2019)
Values after ≈ are worked out from the molar mass of the structure shown.

How the values were obtained:
[1] = target: T1, Protein kinase C theta type (Homo sapiens, UniProt Q04759); assay: Inhibition of recombinant human full length PKCtheta using biotin-labelled STK substrate-1 as substrate after 60 mins by fluorescence assay
T1 sequence (Q04759 whole entry): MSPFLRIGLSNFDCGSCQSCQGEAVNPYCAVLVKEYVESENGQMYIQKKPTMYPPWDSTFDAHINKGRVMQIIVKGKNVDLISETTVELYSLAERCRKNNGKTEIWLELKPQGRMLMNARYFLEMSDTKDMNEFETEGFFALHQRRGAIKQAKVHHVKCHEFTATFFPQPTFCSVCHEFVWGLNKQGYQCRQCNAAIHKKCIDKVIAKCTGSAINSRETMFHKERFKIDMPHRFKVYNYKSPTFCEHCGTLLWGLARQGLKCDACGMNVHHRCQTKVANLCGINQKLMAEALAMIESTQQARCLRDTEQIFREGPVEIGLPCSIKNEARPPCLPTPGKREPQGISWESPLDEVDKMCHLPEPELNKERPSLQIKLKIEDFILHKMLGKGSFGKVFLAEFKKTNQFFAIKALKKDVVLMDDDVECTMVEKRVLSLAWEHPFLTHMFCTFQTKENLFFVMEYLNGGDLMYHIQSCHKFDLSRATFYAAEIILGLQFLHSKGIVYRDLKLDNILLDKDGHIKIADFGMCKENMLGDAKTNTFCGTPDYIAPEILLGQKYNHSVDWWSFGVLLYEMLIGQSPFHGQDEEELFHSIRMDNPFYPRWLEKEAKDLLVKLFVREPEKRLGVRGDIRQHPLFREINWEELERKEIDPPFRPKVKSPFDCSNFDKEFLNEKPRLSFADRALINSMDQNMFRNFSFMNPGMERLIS

CYP3A4 = CYP3A4 (Homo sapiens, UniProt P08684); assay: Time-dependent inhibition of CYP3A4 in human liver microsomes assessed as residual activity at 5 uM using midazolam as substrate preincubated for 30 mins followed by substrate addition and measured after 20 mins in presence of NADPH by LC-MS/MS analysis relative to control; type: ADME; conditions: probe midazolam, read-out: Activity
Sequence of CYP3A4 (P08684 whole entry): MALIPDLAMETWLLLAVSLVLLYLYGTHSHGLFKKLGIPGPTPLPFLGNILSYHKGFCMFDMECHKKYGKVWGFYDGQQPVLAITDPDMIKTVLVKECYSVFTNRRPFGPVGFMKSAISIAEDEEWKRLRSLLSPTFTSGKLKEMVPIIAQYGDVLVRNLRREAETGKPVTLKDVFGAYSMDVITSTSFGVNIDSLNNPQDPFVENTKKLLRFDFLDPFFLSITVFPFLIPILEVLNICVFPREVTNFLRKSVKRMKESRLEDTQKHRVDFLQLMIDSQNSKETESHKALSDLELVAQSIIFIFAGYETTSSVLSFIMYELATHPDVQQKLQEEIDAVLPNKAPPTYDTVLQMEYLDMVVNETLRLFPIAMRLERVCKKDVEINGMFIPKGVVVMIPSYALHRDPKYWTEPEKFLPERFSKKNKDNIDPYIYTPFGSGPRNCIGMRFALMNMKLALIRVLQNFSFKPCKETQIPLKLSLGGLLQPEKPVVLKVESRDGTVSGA
Method in brief: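 Human liver microsomes at 0.1 mg/mL in 100 mM potassium sodium phosphate (pH 7.4) with 1 mM NADPH and 0.1 mM EDTA, compound at 5 μM. Midazolam added either with no preincubation or after 30 min preincubation at 37 °C. Reaction run 20 min at 37 °C and stopped with acetonitrile. Residual activity is 30-min activity as a percentage of 0-min activity.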

[2] = Aqueous solubility of the compound at pH 6.8 at 130 uM after 20 hrs by HPLC analysis; type: physicochemical; conditions: aqueous solution
Method in brief: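 DMSO stock diluted to 130 μM with pH 6.8 aqueous buffer. Incubated 20 h at 25 °C, precipitate removed by filtration, filtrate concentration measured by HPLC.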

[3] = target: T1, Protein kinase C theta type; assay: Inhibition of PKCtheta in human Jurkat cells assessed as reduction in IL2 production after 14 hrs by luciferase reporter gene assay; type: cell-based
Method in brief: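 Jurkat cells transiently transfected with a pGL3-IL2 promoter firefly luciferase plasmid. Stimulated with anti-CD3 plus anti-CD28 antibodies in the presence of compound for 14 h, then luciferase substrate added. IC50 from duplicates in one experiment.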

[4] = AUC (0 to 24 hrs) in Sprague-Dawley rat at 1 mg/kg, iv by LC-MS/MS analysis; type: ADME, organism-based; parameters: time < 24 hr, dose 1 mg/kg, route intravenous; conditions: in vivo
Method in brief: (§1)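 Female SD rats, 1 mg/kg given as a single i.v. or oral dose in DMF/propylene glycol/1N HCl/saline (25/25/0.2/49.8). Blood sampled at multiple times up to 24 h. Unchanged compound in plasma measured by LC-MS/MS. Parameters derived by noncompartmental analysis. F taken as the AUC ratio of oral to i.v. dosing. Each value is the mean of three animals.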

[5] = Elimination half life in Sprague-Dawley rat at 1 mg/kg, iv by LC-MS/MS analysis; type: ADME, organism-based; conditions: in vivo, read-out: beta t1/2 (converted); method in brief: as §1
[6] = Volume of distribution at steady state in Sprague-Dawley rat at 1 mg/kg, iv by LC-MS/MS analysis; type: ADME, organism-based; conditions: in vivo, read-out: Vdss; method in brief: as §1
[7] = Total clearance in Sprague-Dawley rat at 1 mg/kg, iv by LC-MS/MS analysis; type: ADME, organism-based; conditions: in vivo; method in brief: as §1
[8] = AUC (0 to 24 hrs) in Sprague-Dawley rat at 1 mg/kg, po by LC-MS/MS analysis; type: ADME, organism-based; parameters: time < 24 hr, dose 1 mg/kg, route oral; conditions: in vivo; method in brief: as §1
[9] = Cmax in Sprague-Dawley rat at 1 mg/kg, po by LC-MS/MS analysis; type: ADME, organism-based; parameters: dose 1 mg/kg, route oral; conditions: in vivo; method in brief: as §1
[10] = Tmax in Sprague-Dawley rat at 1 mg/kg, po by LC-MS/MS analysis; type: ADME, organism-based; conditions: in vivo; method in brief: as §1
[11] = Oral bioavailability in Sprague-Dawley rat at 1 mg/kg by LC-MS/MS analysis; type: ADME, organism-based; conditions: in vivo; method in brief: as §1
Rattus norvegicus = assay: Immunosuppressive activity in Lewis rat transplanted with ACI rat cardiac tissue assessed as reduction in graft rejection by measuring mean survival days at 1 mg/kg, po administered for 14 consecutive days co-treated with tacrolimus (reference value: 7 days); type: functional
Method in brief: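 ACI donor hearts into Lewis recipients, abdominal vascularized heterotopic transplant under aseptic conditions; pentobarbital 40 mg/kg i.p. anaesthesia. Agent in propylene glycol, given orally with tacrolimus (0.02 mg/kg) for 14 consecutive days starting on operation day. Graft survival recorded per animal and median survival time reported (n = 9).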

| SMILES | IC50 [1] [nM] | activity at 20 min, 5 µM (CYP3A4) [%] | solubility at 20 h, 130 µM [2] [µM] | IC50 [3] [nM] | also measured |
| --- | --- | --- | --- | --- | --- |
| COc1ncccc1CNc1ncc(C#N)c(NCC23CC4CC(C2)C(NC[C@H]2CC[C@H](O)CC2)C(C4)C3)n1 (stereo not given in full) | 1.9 | 94 | > 50 | 43 | – |
| CC(C)NC1C2CC3CC1CC(CNc1nc(NCc4ccccc4OC(F)(F)F)ncc1C#N)(C3)C2 (stereo not given) | < 1 | 29 | – | – | – |
| N#Cc1cnc(NCc2ccccc2Cl)nc1NCC12CC3CC(C1)C(NC[C@H]1CC[C@H](O)CC1)C(C3)C2 (stereo not given in full) | 1.4 | 77 | 1.1 (≈ 0.589 µg/mL) | 22 | – |
| CSc1ccccc1CNc1ncc(C#N)c(NCC23CC4CC(C2)C(NC[C@H]2CC[C@H](O)CC2)C(C4)C3)n1 (stereo not given in full) | 0.94 | 92 | 45 (≈ 24.6 µg/mL) | 16 | – |
| CC(C)Sc1ncccc1CNc1ncc(C#N)c(NCC23CC4CC(C2)C(NC[C@H]2CC[C@H](O)CC2)C(C4)C3)n1 (stereo not given in full) | 0.23 | 66 | < 1 | 3 | – |
| CSc1ncccc1CNc1ncc(C#N)c(NCC23CC4CC(C2)C(NC[C@H]2CC[C@H](O)CC2)C(C4)C3)n1 (stereo not given in full) | 0.44 | 98 | > 50 | 10 | AUC(0-t) at 24 h [4]: 248 ng·h/mL; half-life [5]: 3.97 h; Vd [6]: 12.9 L/kg; clearance [7]: 66.7 mL/min/kg; AUC(0-t) at 24 h [8]: 145 ng·h/mL; Cmax [9]: 12.4 ng/mL; Tmax [10]: 3.33 h; bioavailability [11]: 58.3%; MSD (Rattus norvegicus): 20 days |
| N#Cc1cnc(NCc2ccccc2OC(F)(F)F)nc1NCC12CC3CC(C1)C(N[C@H]1CC[C@H](N)CC1)C(C3)C2 (stereo not given in full) | 0.1 | 59 | – | – | – |
| N#Cc1cnc(NCc2ccccc2OC(F)(F)F)nc1NCC12CC3CC(C1)C(NC[C@H]1CC[C@H](O)CC1)C(C3)C2 (stereo not given in full) | 0.42 | 70 | < 1 | 11 | – |
| N#Cc1cnc(NCc2ccccc2OC(F)(F)F)nc1NCC12CC3CC(C1)C(NC1CCCCC1)C(C3)C2 (stereo not given) | 1.9 | 43 | – | – | – |

Continued, in another order:

| IC50 [1] [nM] | activity at 20 min, 5 µM (CYP3A4) [%] | solubility at 20 h, 130 µM [2] [µM] | IC50 [3] [nM] | SMILES | also measured |
| --- | --- | --- | --- | --- | --- |
| 0.59 | 87 | > 100 | 18 | CC(C)Oc1ncccc1CNc1ncc(C#N)c(NCC23CC4CC(C2)C(NC[C@H]2CC[C@H](O)CC2)C(C4)C3)n1 (stereo not given in full) | – |
| > 100 | – | > 100 | – | COc1nnccc1CNc1ncc(C#N)c(NCC23CC4CC(C2)C(NC[C@H]2CC[C@H](O)CC2)C(C4)C3)n1 (stereo not given in full) | – |
| 0.46 | 80 | 16 (≈ 8.99 µg/mL) | < 3 | CCSc1ncccc1CNc1ncc(C#N)c(NCC23CC4CC(C2)C(NC[C@H]2CC[C@H](O)CC2)C(C4)C3)n1 (stereo not given in full) | – |
| 0.7 | 36 | – | – | N#Cc1cnc(NCc2ccccc2OC(F)(F)F)nc1NCC12CC3CC(C1)C(NCCO)C(C3)C2 (stereo not given) | – |
| 0.66 | 43 | – | – | N#Cc1cnc(NCc2ccccc2OC(F)(F)F)nc1NCC12CC3CC(C1)C(N[C@H]1CC[C@@H](O)CC1)C(C3)C2 (stereo not given in full) | – |
| 0.38 | 64 | – | – | N#Cc1cnc(NCc2ccccc2OC(F)(F)F)nc1NCC12CC3CC(C1)C(N[C@H]1CC[C@H](O)CC1)C(C3)C2 (stereo not given in full) | – |
| < 1 | 41 | – | – | N#Cc1cnc(NCc2ccccc2OC(F)(F)F)nc1NCC12CC3CC(C1)C(NC1CCOCC1)C(C3)C2 (stereo not given) | – |
| – | – | > 100 | 140 | CS(=O)(=O)c1ncccc1CNc1ncc(C#N)c(NCC23CC4CC(C2)C(NC[C@H]2CC[C@H](O)CC2)C(C4)C3)n1 (stereo not given in full) | – |
| 32 | – | > 100 | 170 | C[S+]([O-])c1ncccc1CNc1ncc(C#N)c(NCC23CC4CC(C2)C(NC[C@H]2CC[C@H](O)CC2)C(C4)C3)n1 (stereo not given in full) | – |
| 0.57 | 63 | – | 17 | N#Cc1cnc(NCc2ccccc2C(F)(F)F)nc1NCC12CC3CC(C1)C(NC[C@H]1CC[C@H](O)CC1)C(C3)C2 (stereo not given in full) | – |
